According to ChEMBL document CHEMBL1649313, “T-2307 shows efficacy in a murine model of Candida glabrata infection despite in vitro trailing growth phenomena” (2010):
The source made the active and inactive calls. No cut-off for these calls is given here. *1 amine or outer side, *2 acyl side, *3 side chain or, on linkers, in order; H or OH if unused. Where a SMILES comes first, the peptide text is derived from it. Bridges are numbered along the chain shown (N, C = ends). [ ]: non-standard residue; d: D form. The star is where a group is joined. hTyr(3S-OH,4S-OH,3'-OSO3H) = N[C@H](C(=O)O)[C@H](O)[C@@H](O)c1ccc(O)c(OS(=O)(=O)O)c1; Orn(4R-OH,5R-OH) = O=C([C@H](C[C@@H](O)[C@@H](O)N[*:3])N[*:1])[*:2]; Pro(3S-OH,4S-Me) = C[C@H]1CN[C@H](C(=O)O)[C@H]1O; X1 = CCCCCOc1ccc(-c2cc(-c3ccc(C(=O)*)cc3)no2)cc1; Gln(3R-OH) = NC(=O)C[C@@H](O)[C@H](N)C(=O)O; Hyp = O=C(O)[C@@H]1C[C@@H](O)CN1

What was measured:
Nakaseomyces glabratus [1] = test: Antifungal activity against Candida glabrata ATCC 90030 assessed as growth inhibition at 0.0039 to 0.125 ug/ml after 24 hrs; assay type: functional, organism-based
Outline: (§1)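 Inhibition curve in CLSI M27-A3 microdilution: RPMI 1640 with 0.2% glucose, MOPS-buffered to pH 7.0, final inoculum 1 × 10^3 cells/ml. OD600 was read on a microplate spectrophotometer at 24 h and 48 h. Percent inhibition was calculated relative to the growth-control well.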

Nakaseomyces glabratus [2] = test: Antifungal activity against Candida glabrata ATCC 90030 after 48 hrs by broth microdilution method in presence of 0.1% glucose; assay type: functional; settings: ATCC 90030, 48 h
Outline: (§2)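 CLSI M27-A3 broth microdilution in RPMI 1640 (pH 7.0, 0.165 M MOPS) with glucose at 2%, 0.2%, 0.1%, 0.05% or 0.02%, or with 0.2% glycerol in place of glucose. Inoculum from 24-h SDA culture at 35°C, final 1 × 10^3 cells/ml. Incubated 48 h. MIC is the lowest concentration giving a prominent turbidity drop; OD600 also read against the growth control.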

Nakaseomyces glabratus [3] = test: Antifungal activity against Candida glabrata ATCC 90030 after 48 hrs by broth microdilution method in presence of 0.05% glucose; assay type: functional; settings: ATCC 90030, 48 h; outline: as §2
Nakaseomyces glabratus [4] = test: Antifungal activity against Candida glabrata ATCC 90030 after 48 hrs by broth microdilution method in presence of 0.2% glucose; assay type: functional; settings: ATCC 90030, 48 h; outline: as §2
Nakaseomyces glabratus [5] = test: Antifungal activity against Candida glabrata ATCC 90030 infected in ICR mouse assessed as fungal load in kidney at 0.1 mg/kg/day, sc for 8 days measured on day 8; assay type: functional; settings: route subcutaneous
Outline: (§3)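 Four-week-old male SPF ICR mice (n=5/group) were made neutropenic with cyclophosphamide 200 mg/kg ip on day −3 and 100 mg/kg on day +1. They were infected iv (tail vein) with 7.68 × 10^6 CFU/mouse in saline. Dosing was sc once daily for 8 days from 2 h post-infection; controls got saline. Day-8 kidney homogenates were plated on SDA with 0.1 mg/ml imipenem, 35°C, 5 days. Result is log CFU/kidneys, Dunnett test versus control.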

Nakaseomyces glabratus [6] = test: Antifungal activity against Candida glabrata ATCC 90030 assessed as growth inhibition at 0.0039 to 0.125 ug/ml after 48 hrs; assay type: functional, organism-based; outline: as §1
Nakaseomyces glabratus [7] = test: Antifungal activity against Candida glabrata ATCC 90030 infected in ICR mouse assessed as fungal load in kidney at 0.025 mg/kg/day, sc for 8 days measured on day 8; assay type: functional; settings: route subcutaneous; outline: as §3
Nakaseomyces glabratus [8] = test: Antifungal activity against Candida glabrata ATCC 90030 after 48 hrs by broth microdilution method in presence of 0.02% glucose; assay type: functional; settings: ATCC 90030, 48 h; outline: as §2
Nakaseomyces glabratus [9] = test: Antifungal activity against Candida glabrata ATCC 90030 after 48 hrs by broth microdilution method in presence of 2% glucose; assay type: functional; settings: ATCC 90030, 48 h; outline: as §2
Nakaseomyces glabratus [10] = test: Antifungal activity against Candida glabrata ATCC 90030 infected in ICR mouse assessed as fungal load in kidney at 0.05 mg/kg/day, sc for 8 days measured on day 8; assay type: functional; settings: route subcutaneous; outline: as §3
Nakaseomyces glabratus [11] = test: Antifungal activity against Candida glabrata ATCC 90030 after 48 hrs by broth microdilution method in presence of 0.2% glycerol; assay type: functional; settings: ATCC 90030, 48 h; outline: as §2
Nakaseomyces glabratus [12] = test: Antifungal activity against Candida glabrata ATCC 90030 infected in ICR mouse assessed as fungal load in kidney at 0.5 mg/kg/day, sc for 8 days measured on day 8; settings: route subcutaneous
Nakaseomyces glabratus [13] = test: Antifungal activity against Candida glabrata ATCC 90030 infected in ICR mouse assessed as fungal load in kidney at 0.125 mg/kg/day, sc for 8 days measured on day 8; settings: route subcutaneous
Nakaseomyces glabratus [14] = test: Antifungal activity against Candida glabrata ATCC 90030 infected in ICR mouse assessed as fungal load in kidney at 0.25 mg/kg/day, sc for 8 days measured on day 8; settings: route subcutaneous
Nakaseomyces glabratus [15] = test: Antifungal activity against Candida glabrata ATCC 90030 infected in ICR mouse assessed as fungal load in kidney at 5 mg/kg/day, sc for 8 days measured on day 8; assay type: functional; settings: route subcutaneous
Outline: (§4)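 Four-week-old male SPF ICR mice made neutropenic with cyclophosphamide ip, 200 mg/kg on day −3 and 100 mg/kg on day +1. Infected iv by tail vein with 7.68 × 10^6 CFU from an overnight SDA culture in saline. Dosed sc once daily for 8 days starting 2 h post-infection, 5 mice per group, saline controls. Kidneys harvested on day 8, homogenates plated on SDA with imipenem, 5 days at 35°C, log CFU counted, Dunnett test.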

Nakaseomyces glabratus [16] = test: Antifungal activity against Candida glabrata ATCC 90030 after 48 hrs by Almar blue assay in presence of 0.2% glucosel; settings: ATCC 90030, 48 h
Nakaseomyces glabratus [17] = test: Antifungal activity against Candida glabrata ATCC 90030 infected in ICR mouse assessed as fungal load in kidney at 10 mg/kg/day, sc for 8 days measured on […]; assay type: functional; settings: route subcutaneous
Nakaseomyces glabratus [18] = test: Antifungal activity against Candida glabrata ATCC 90030 infected in ICR mouse assessed as fungal load in kidney at 2.5 mg/kg/day, sc for 8 days measured on day 8; assay type: functional; settings: route subcutaneous; outline: as §4
Nakaseomyces glabratus [19] = test: Antifungal activity against Candida glabrata ATCC 90030 after 24 hrs by broth microdilution method in presence of 0.02% glucose; assay type: functional; settings: ATCC 90030, 24 h
Nakaseomyces glabratus [20] = test: Antifungal activity against Candida glabrata ATCC 90030 after 24 hrs by Almar blue assay in presence of 0.2% glucose; settings: ATCC 90030, 24 h
Nakaseomyces glabratus [21] = test: Antifungal activity against Candida glabrata ATCC 90030 after 24 hrs by broth microdilution method in presence of 0.05% glucose; assay type: functional; settings: ATCC 90030, 24 h
Nakaseomyces glabratus [22] = test: Antifungal activity against Candida glabrata ATCC 90030 after 24 hrs by broth microdilution method in presence of 0.1% glucose; assay type: functional; settings: ATCC 90030, 24 h
Nakaseomyces glabratus [23] = test: Antifungal activity against Candida glabrata ATCC 90030 after 24 hrs by broth microdilution method in presence of 0.2% glucose; assay type: functional; settings: ATCC 90030, 24 h
Nakaseomyces glabratus [24] = test: Antifungal activity against Candida glabrata ATCC 90030 after 24 hrs by broth microdilution method in presence of 2% glucose; assay type: functional; settings: ATCC 90030, 24 h

N=C(N)c1ccc(OCCCC2CCN(CCCOc3ccc(C(=N)N)cc3)CC2)cc1
Activity (Nakaseomyces glabratus [1]): Active
MIC (Nakaseomyces glabratus [2]): 0.0039 µg/mL
MIC (Nakaseomyces glabratus [3]): 0.001 µg/mL
MIC (Nakaseomyces glabratus [4]): 0.0039 µg/mL
log10cfu (Nakaseomyces glabratus [5]): 3.86
Activity (Nakaseomyces glabratus [6]): Active
log10cfu (Nakaseomyces glabratus [7]): 4.3
MIC (Nakaseomyces glabratus [8]): 0.001 µg/mL
MIC (Nakaseomyces glabratus [9]): > 0.125 µg/mL
log10cfu (Nakaseomyces glabratus [10]): 4
MIC (Nakaseomyces glabratus [11]): 0.0005 µg/mL

C[C@@H]1[C@H](O)[C@@H](C)/C=C/C=C/C=C/C=C/C=C/C=C/C=C/[C@H](O[C@@H]2O[C@H](C)[C@@H](O)[C@H](N)[C@@H]2O)C[C@@H]2O[C@](O)(C[C@@H](O)C[C@@H](O)[C@H](O)CC[C@@H](O)C[C@@H](O)CC(=O)O[C@H]1C)C[C@H](O)[C@H]2C(=O)O [AMPHOTERICIN B]
MIC (Nakaseomyces glabratus [2]): 2 µg/mL
MIC (Nakaseomyces glabratus [3]): 2 µg/mL
MIC (Nakaseomyces glabratus [4]): 2 µg/mL
log10cfu (Nakaseomyces glabratus [12]): 2.93
MIC (Nakaseomyces glabratus [8]): 2 µg/mL
log10cfu (Nakaseomyces glabratus [13]): 4.61
MIC (Nakaseomyces glabratus [9]): 2 µg/mL
log10cfu (Nakaseomyces glabratus [14]): 4.53
MIC (Nakaseomyces glabratus [11]): 1 µg/mL

OC(Cn1cncn1)(Cn1cncn1)c1ccc(F)cc1F [FLUCONAZOLE]
MIC (Nakaseomyces glabratus [2]): 8 µg/mL
log10cfu (Nakaseomyces glabratus [15]): 5.33
MIC (Nakaseomyces glabratus [3]): 8 µg/mL
MIC (Nakaseomyces glabratus [4]): 8 µg/mL
MIC (Nakaseomyces glabratus [8]): 4 µg/mL
MIC (Nakaseomyces glabratus [9]): 16 µg/mL
MIC (Nakaseomyces glabratus [16]): 16 µg/mL
log10cfu (Nakaseomyces glabratus [17]): 4.62
log10cfu (Nakaseomyces glabratus [18]): 4.96
MIC (Nakaseomyces glabratus [11]): 4 µg/mL

CCCCCOc1ccc(-c2cc(-c3ccc(C(=O)N[C@H]4C[C@@H](O)[C@@H](O)NC(=O)[C@@H]5[C@@H](O)[C@@H](C)CN5C(=O)[C@H]([C@H](O)CC(N)=O)NC(=O)[C@H]([C@H](O)[C@@H](O)c5ccc(O)c(OS(=O)(=O)O)c5)NC(=O)[C@@H]5C[C@@H](O)CN5C(=O)[C@H]([C@@H](C)O)NC4=O)cc3)no2)cc1 [MICAFUNGIN] (X1-[Orn(4R-OH,5R-OH)]T[Hyp][hTyr(3S-OH,4S-OH,3'-OSO3H)][Gln(3R-OH)][Pro(3S-OH,4S-Me)]; lactam 1-C)
log10cfu (Nakaseomyces glabratus [12]): 3.59
log10cfu (Nakaseomyces glabratus [13]): 5.13
MIC (Nakaseomyces glabratus [19]): 0.125 µg/mL
MIC (Nakaseomyces glabratus [20]): 0.0625 µg/mL
MIC (Nakaseomyces glabratus [16]): 0.0625 µg/mL
MIC (Nakaseomyces glabratus [21]): 0.0625 µg/mL
MIC (Nakaseomyces glabratus [22]): 0.0625 µg/mL
MIC (Nakaseomyces glabratus [23]): 0.0625 µg/mL
MIC (Nakaseomyces glabratus [24]): 0.0625 µg/mL
log10cfu (Nakaseomyces glabratus [14]): 5.21
MIC (Nakaseomyces glabratus [11]): 0.125 µg/mL
